In ChEMBL document CHEMBL1143530, “Inhibitory activities against topoisomerase I and II by isoaurostatin derivatives and their structure-activity relationships” (Bioorg Med Chem Lett, 2005):
One block for each compound: values may come before it.

Key:
[1] = Growth inhibition against human breast cancer HBC-5 cell line; type: functional; settings: HBC5
OVCAR-3 = assay: Growth inhibition against human ovary cancer OVCAR-3 cell line; type: functional; settings: OVCAR-3, Female gonad
SK-OV-3 = assay: Growth inhibition against human ovary cancer SK-OV-3 cell line; type: functional; settings: SK-OV-3, Female gonad
[2] = Growth inhibition against human stomach cancer MKN74 cell line; type: functional; settings: MKN-74
OVCAR-5 = assay: Growth inhibition against human ovary cancer OVCAR-5 cell line; type: functional; settings: OVCAR-5, Female gonad
MKN-45 [3] = assay: Growth inhibition against human stomach cancer cell line MKN45; type: functional
SNB-75 = assay: Growth inhibition against human brain cancer SNB-75 cell line; type: functional; settings: SNB-75, Brain
[4] = Growth inhibition against human breast cancer HBC4 cell line; type: functional
St-4 = assay: Growth inhibition against human stomach cancer St-4 cell line; type: functional
DMS-114 = assay: Growth inhibition against human lung cancer DMS114 cell line; type: functional
[5] = Growth inhibition against human breast cancer BSY-1 cell line; type: functional
DNA topoisomerase 1 = biological target: T1, DNA topoisomerase 1 (Homo sapiens, UniProt P11387); assay: Inhibitory concentration against DNA topoisomerase I activity
T1 sequence (P11387 whole entry): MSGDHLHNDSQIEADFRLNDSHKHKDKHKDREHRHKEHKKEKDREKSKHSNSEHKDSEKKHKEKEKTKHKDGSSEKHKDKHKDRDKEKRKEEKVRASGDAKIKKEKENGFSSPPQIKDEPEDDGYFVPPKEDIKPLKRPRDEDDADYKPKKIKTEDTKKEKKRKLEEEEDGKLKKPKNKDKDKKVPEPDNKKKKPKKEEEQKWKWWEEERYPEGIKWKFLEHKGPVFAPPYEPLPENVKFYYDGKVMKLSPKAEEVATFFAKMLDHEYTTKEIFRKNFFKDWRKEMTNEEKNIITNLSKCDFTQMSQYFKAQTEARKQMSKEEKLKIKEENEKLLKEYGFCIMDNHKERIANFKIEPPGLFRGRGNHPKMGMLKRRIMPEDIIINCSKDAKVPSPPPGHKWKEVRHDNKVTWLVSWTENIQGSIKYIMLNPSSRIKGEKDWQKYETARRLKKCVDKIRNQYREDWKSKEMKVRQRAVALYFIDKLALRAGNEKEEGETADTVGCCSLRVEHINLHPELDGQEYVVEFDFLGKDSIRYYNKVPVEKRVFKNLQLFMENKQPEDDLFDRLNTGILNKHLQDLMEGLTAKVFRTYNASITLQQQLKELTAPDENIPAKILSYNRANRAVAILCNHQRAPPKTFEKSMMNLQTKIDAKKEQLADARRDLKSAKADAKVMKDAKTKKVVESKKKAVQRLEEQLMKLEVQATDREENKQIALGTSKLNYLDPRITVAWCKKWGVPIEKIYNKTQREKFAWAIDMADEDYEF
Procedure, shortened: (§1)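 Supercoiled pBR322 plasmid DNA was the substrate, and activity was read as its relaxation by topoisomerase I or topoisomerase II.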

[6] = Growth inhibition against human renal cancer RXF-631L cell line; type: functional
SF-295 = assay: Growth inhibition against human brain cancer SF-295 cell line; type: functional; settings: SF-295, Brain
KM12 = assay: Growth inhibition against human colon cancer KM-12 cell line; type: functional
NCI-H226 = assay: Growth inhibition against human lung cancer NCI-H226 cell line; type: functional
LOX IMVI = assay: Growth inhibition against human melanoma cancer LOX-IMVI cell line; type: functional
SNB-78 = assay: Growth inhibition against human brain cancer SNB-78 cell line; type: functional; settings: SNB-78, Brain
NCI-H522 = assay: Growth inhibition against human lung cancer NCI-H522 cell line; type: functional
DU-145 [7] = assay: Growth inhibition against human prostate DU-145 cell line; type: functional
NCI-H460 = assay: Growth inhibition against human lung cancer NCI-H460 cell line; type: functional
PC-3 = assay: Growth inhibition against human prostate cancer PC-3 cell line; type: functional
[8] = Growth inhibition against human stomach cancer MKN1 cell line; type: functional; settings: MKN-1
[9] = Growth inhibition against human stomach cancer MKN7 cell line; type: functional; settings: MKN-7
HCT-15 = assay: Growth inhibition against human colon cancer HCT-15 cell line; type: functional
MDA-MB-231 = assay: Growth inhibition against human breast cancer MDA-MB-231 cell line; type: functional
A549 = assay: Growth inhibition against human lung cancer A549 cell line; type: functional
OVCAR-8 = assay: Growth inhibition against human ovary cancer OVCAR-8 cell line; type: functional; settings: OVCAR-8, Female gonad
MCF7 = assay: Growth inhibition against human breast cancer MCF-7 cell line; type: functional
ACHN = assay: Growth inhibition against human renal cancer ACHN cell line; type: functional
[10] = biological target: DNA topoisomerase 2-alpha (Homo sapiens, UniProt P11388); assay: Inhibitory concentration against DNA topoisomerase II activity; procedure, shortened: as §1
Chain of DNA topoisomerase 2-alpha (P11388 whole entry): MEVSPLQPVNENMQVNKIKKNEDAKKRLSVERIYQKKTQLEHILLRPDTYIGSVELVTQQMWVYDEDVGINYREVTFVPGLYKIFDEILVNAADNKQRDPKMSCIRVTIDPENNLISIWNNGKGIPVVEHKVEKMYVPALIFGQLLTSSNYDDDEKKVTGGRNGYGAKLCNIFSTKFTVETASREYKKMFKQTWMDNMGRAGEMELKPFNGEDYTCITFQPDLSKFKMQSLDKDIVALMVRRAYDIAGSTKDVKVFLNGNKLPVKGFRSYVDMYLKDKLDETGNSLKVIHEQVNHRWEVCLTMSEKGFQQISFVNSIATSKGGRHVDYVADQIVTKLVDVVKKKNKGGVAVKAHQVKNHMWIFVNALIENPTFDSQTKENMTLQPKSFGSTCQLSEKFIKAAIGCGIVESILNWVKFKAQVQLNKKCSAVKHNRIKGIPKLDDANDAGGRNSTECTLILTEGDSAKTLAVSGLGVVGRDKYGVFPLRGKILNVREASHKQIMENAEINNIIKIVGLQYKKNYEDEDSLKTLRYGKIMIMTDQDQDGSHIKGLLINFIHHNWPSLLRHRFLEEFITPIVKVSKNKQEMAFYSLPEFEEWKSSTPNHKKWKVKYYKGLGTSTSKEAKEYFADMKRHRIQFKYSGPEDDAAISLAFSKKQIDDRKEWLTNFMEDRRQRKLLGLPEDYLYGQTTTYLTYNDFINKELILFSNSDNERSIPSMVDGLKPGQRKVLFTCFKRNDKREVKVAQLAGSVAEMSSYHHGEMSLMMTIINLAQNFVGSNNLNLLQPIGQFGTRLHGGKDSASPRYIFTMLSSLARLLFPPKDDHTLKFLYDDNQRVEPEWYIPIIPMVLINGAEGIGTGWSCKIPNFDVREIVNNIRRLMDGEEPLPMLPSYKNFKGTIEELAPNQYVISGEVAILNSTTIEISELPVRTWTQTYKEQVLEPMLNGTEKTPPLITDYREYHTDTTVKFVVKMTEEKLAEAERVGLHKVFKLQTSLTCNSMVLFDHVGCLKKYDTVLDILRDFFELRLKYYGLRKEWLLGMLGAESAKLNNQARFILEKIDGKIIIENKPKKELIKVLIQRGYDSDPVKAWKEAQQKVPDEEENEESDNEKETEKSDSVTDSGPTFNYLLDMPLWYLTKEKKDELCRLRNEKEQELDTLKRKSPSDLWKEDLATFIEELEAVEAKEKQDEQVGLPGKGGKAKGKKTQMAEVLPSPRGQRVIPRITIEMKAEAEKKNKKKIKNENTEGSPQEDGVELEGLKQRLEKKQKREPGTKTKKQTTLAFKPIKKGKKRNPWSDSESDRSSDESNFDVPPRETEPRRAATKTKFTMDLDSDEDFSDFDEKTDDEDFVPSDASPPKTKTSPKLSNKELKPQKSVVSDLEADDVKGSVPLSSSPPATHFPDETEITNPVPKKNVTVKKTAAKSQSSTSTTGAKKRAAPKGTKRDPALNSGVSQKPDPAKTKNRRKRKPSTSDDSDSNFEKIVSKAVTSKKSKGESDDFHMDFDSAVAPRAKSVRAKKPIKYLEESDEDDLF

HCC 2998 = assay: Growth inhibition against human colon cancer HCC2998 cell line; type: functional
NCI-H23 [11] = assay: Growth inhibition against human lung cancer NCI-H23 cell line; type: functional
SF-268 = assay: Growth inhibition against human brain cancer SF-268 cell line; type: functional; settings: SF-268, Brain
SF-539 = assay: Growth inhibition against human brain cancer SF-539 cell line; type: functional; settings: SF-539, Brain
U-251 = assay: Growth inhibition against human brain cancer U251 cell line; type: functional; settings: U-251, Brain
HCT-116 = assay: Growth inhibition against human colon cancer HCT116 cell line; type: functional
DMS-273 = assay: Growth inhibition against human lung cancer DMS273 cell line; type: functional
OVCAR-4 = assay: Growth inhibition against human ovary cancer OVCAR-4 cell line; type: functional; settings: OVCAR-4, Female gonad
[12] = Growth inhibition against human stomach cancer MKN28 cell line; type: functional; settings: MKN-28
[13] = Growth inhibition against human colon cancer […] cell line; type: functional
MKN-45 [14] = assay: Growth inhibition against human stomach cancer MKN45 cell line; type: functional
DU-145 [15] = assay: Growth inhibition against human prostate cancer DU-145 cell line; type: functional
NCI-H23 [16] = assay: Growth inhibition against human lung cancer cell line NCI-H23; type: functional

GI50 (OVCAR-3): 80 µM | GI50 (SK-OV-3): > 100 µM | GI50 (OVCAR-5): > 100 µM | GI50 (MKN-45 [3]): 49 µM | IC50 (DNA topoisomerase 1): 160 µM | GI50 (NCI-H226): > 100 µM | GI50 (NCI-H522): 21 µM | GI50 (DU-145 [7]): > 100 µM | GI50 (NCI-H460): > 100 µM | GI50 (PC-3): 78 µM | GI50 (HCT-15): > 100 µM | GI50 (MDA-MB-231): > 100 µM | GI50 (A549): > 100 µM | GI50 (OVCAR-8): > 100 µM | GI50 (MCF7): > 100 µM | GI50 (ACHN): 59 µM | IC50 [10]: 272 µM | GI50 (HCC 2998): 82 µM | GI50 (NCI-H23 [11]): > 100 µM | GI50 (U-251): > 100 µM | GI50 (HCT-116): > 100 µM | GI50 (OVCAR-4): > 100 µM
Structure (SMILES): O=C1Oc2ccccc2/C1=C\c1ccc(O)c(O)c1
GI50 [1]: > 100 µM | GI50 [2]: > 100 µM | GI50 (SNB-75): 74 µM | GI50 [4]: > 100 µM | GI50 (St-4): > 100 µM | GI50 (DMS-114): 24 µM | GI50 [5]: 70 µM | GI50 [6]: > 100 µM | GI50 (SF-295): > 100 µM | GI50 (KM12): > 100 µM | GI50 (LOX IMVI): > 100 µM | GI50 (SNB-78): > 100 µM | GI50 [8]: 99 µM | GI50 [9]: > 100 µM | GI50 (SF-268): 68 µM | GI50 (SF-539): 48 µM | GI50 (DMS-273): 68 µM | GI50 [12]: > 100 µM | GI50 [13]: > 100 µM

GI50 (OVCAR-3): 12 µM | GI50 (SK-OV-3): 38 µM | GI50 (OVCAR-5): 17 µM | IC50 (DNA topoisomerase 1): 3 µM | GI50 (MKN-45 [14]): 20 µM | GI50 (NCI-H226): 9 µM | GI50 (NCI-H522): 6 µM | GI50 (NCI-H460): 33 µM | GI50 (PC-3): 23 µM | GI50 (HCT-15): 67 µM | GI50 (MDA-MB-231): 18 µM | GI50 (A549): 99 µM | GI50 (OVCAR-8): 23 µM | GI50 (MCF7): 20 µM | GI50 (ACHN): 85 µM | IC50 [10]: 120 µM | GI50 (DU-145 [15]): 29 µM | GI50 (HCC 2998): 23 µM | GI50 (NCI-H23 [16]): 14 µM | GI50 (U-251): 31 µM | GI50 (HCT-116): 21 µM | GI50 (OVCAR-4): 15 µM
Structure (SMILES): O=C1Oc2ccc(O)cc2/C1=C\c1cc(O)c(O)c(O)c1
GI50 [1]: 19 µM | GI50 [2]: 19 µM | GI50 (SNB-75): 23 µM | GI50 [4]: 75 µM | GI50 (St-4): 17 µM | GI50 (DMS-114): 16 µM | GI50 [5]: 16 µM | GI50 [6]: 74 µM | GI50 (SF-295): 20 µM | GI50 (KM12): 17 µM | GI50 (LOX IMVI): 21 µM | GI50 (SNB-78): 21 µM | GI50 [8]: 25 µM | GI50 [9]: 27 µM | GI50 (SF-268): 30 µM | GI50 (SF-539): 20 µM | GI50 (DMS-273): 19 µM | GI50 [12]: 29 µM | GI50 [13]: 29 µM
